Experimental data from ChEMBL document CHEMBL2016448, “Discovery of new piperidine amide triazolobenzodiazepinones as intestinal-selective CCK1 receptor agonists” (Bioorg Med Chem Lett, 2012).
pEC50, pIC50: −log10 of the molar value.

How the values were obtained:
[1] = target: T1, Cholecystokinin receptor type A (Homo sapiens, UniProt P32238); test: Agonist activity at human CCK1 receptor assessed as increase in CCK8-induced calcium release incubated in dark for 30 mins followed by light incubation for 30 mins measured by FLIPR assay; format: functional
T1 sequence (P32238 whole entry): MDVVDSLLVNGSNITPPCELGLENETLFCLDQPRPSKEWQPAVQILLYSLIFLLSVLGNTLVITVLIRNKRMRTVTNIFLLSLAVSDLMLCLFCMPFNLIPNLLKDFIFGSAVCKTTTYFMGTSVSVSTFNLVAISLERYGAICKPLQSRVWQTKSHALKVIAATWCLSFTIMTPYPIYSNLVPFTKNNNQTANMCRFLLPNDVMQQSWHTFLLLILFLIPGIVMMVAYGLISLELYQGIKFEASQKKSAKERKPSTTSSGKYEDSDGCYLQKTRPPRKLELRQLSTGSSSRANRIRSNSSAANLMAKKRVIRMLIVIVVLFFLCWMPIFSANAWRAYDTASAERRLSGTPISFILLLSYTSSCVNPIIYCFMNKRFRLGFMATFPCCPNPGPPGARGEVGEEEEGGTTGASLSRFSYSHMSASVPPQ
Method in brief: (§1)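 FLIPR functional assay in CHO cells expressing human CCK1R. Agonism expressed as % of the CCK-8 peptide response. Initial screen at 30 µM, with >30% counted as active. Actives then run as full dose–response. EC50 is the geometric mean of at least 2 independent experiments.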

[2] = target: T2, Cholecystokinin receptor type A (Homo sapiens) (UniProt P32238); test: Agonist activity at human CCK1 receptor assessed as increase in CCK8-induced calcium release incubated in dark for 30 mins followed by light incubation for 30 mins measured by FLIPR assay relative to CCK8; format: functional; method in brief: as §1
T2 sequence (whole entry): T1 sequence (P32238 whole entry)

[3] = Intrinsic clearance in human microsomes; format: ADME, Microsome
Method in brief: (§2)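 Intrinsic clearance measured in human liver microsomes. The free value is corrected for microsomal binding.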

[4] = target: T1, Cholecystokinin receptor type A; test: Displacement of [125I]-CCK-8 from human CCK1 receptor expressed in CHO cells after 90 mins by liquid scintillation counting
[5] = Lipophilicity, log D of the compound at pH 7.4; format: physicochemical; conditions: buffer
Liver = test: Clearance in rat liver; format: ADME, organism-based; conditions: in vivo
[6] = Solubility of the compound in phosphate buffer; format: physicochemical
[7] = Bioavailability in rat portal system; format: ADME, organism-based
[8] = Free intrinsic clearance in human microsomes; format: ADME, Microsome; method in brief: as §2
Mus musculus [9] = test: Antiobesity in C57Bl/6J mouse assessed as reduction in gall bladder weight at 0.6 mg/kg, po measured after 1 hr relative to control; format: functional; parameters: scale not given: the % may be the effect or the level left
Mus musculus [10] = test: Antiobesity in C57Bl/6J mouse assessed as reduction in gall bladder weight at 2 mg/kg, po measured after 24 hr relative to control; format: functional; parameters: scale not given: the % may be the effect or the level left
[11] = Ratio free drug level in gut to portal system of Sprague-Dawley rat at 10 mg/kg, po administered as single dose measured after 4 hrs; format: ADME, organism-based; parameters: dose 10 mg/kg, route oral
Method in brief: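 Single oral dose to rats. Gut and portal drug exposures were measured at 2 h and 4 h post-dose and corrected for non-specific binding to give free concentrations. The free gut to free portal ratio was then calculated at each time point.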

[12] = Drug excretion in Sprague-Dawley rat bile at 1 mg/kg, iv measured after 24 hrs; format: ADME, organism-based; parameters: dose 1 mg/kg, route intravenous; conditions: read-out: Ae
Method in brief: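 Bile-cannulated rats dosed iv at 1 mg/kg. Bile collected over 24 h and % of dose excreted into bile determined.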

Plasma [13] = test: Plasma clearance in Sprague-Dawley rat at 3 mg/kg, iv; format: ADME, organism-based; parameters: dose 3 mg/kg, route intravenous; conditions: in vivo
[14] = Tmax in Sprague-Dawley rat at 6 mg/kg, po; format: ADME, organism-based; parameters: dose 6 mg/kg, route oral; conditions: in vivo
Method in brief: (§3)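 Male Sprague–Dawley rats dosed iv or po. Oral doses given in SDD formulation. Plasma PK parameters reported as mean of n = 3 rats.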

Rattus norvegicus [15] = test: Toxicity in Sprague-Dawley rat assessed as gastrointestinal side-effects at 2 to 6 mg/kg, po; format: organism-based; parameters: dose 2-6 mg/kg, route oral; conditions: in vivo
Method in brief: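 Diet-induced obese rats dosed orally at 2 and 6 mg/kg for 5 days and monitored for gastrointestinal side-effects.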

[16] = Bioavailability in Sprague-Dawley rat portal system; format: ADME, organism-based
[17] = fCmax in Sprague-Dawley rat portal system; format: ADME
[18] = Cmax in Sprague-Dawley rat plasma at 6 mg/kg, po; format: ADME, organism-based; parameters: dose 6 mg/kg, route oral; method in brief: as §3
[19] = Drug level in C57Bl/6J mouse bile at 0.6 mg/kg; format: ADME, organism-based; parameters: dose 0.6 mg/kg; conditions: in vivo
Blood = test: Drug level in C57Bl/6J mouse blood at 0.6 mg/kg; format: ADME, organism-based; parameters: dose 0.6 mg/kg; conditions: in vivo
Mus musculus [20] = test: Antiobesity in C57Bl/6J mouse assessed as reduction in gall bladder weight at 0.2 mg/kg, po measured after 24 hr relative to control; format: functional; parameters: scale not given: the % may be the effect or the level left
Mus musculus [21] = test: Antiobesity in C57Bl/6J mouse assessed as decrease in food intake at 0.2 mg/kg, po measured after 2 hr relative to control; format: functional; parameters: scale not given: the % may be the effect or the level left
Method in brief: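 Mice fasted overnight, then refed. Compound given orally in SDD formulation at increasing doses. Food intake measured at 2 h against vehicle-treated mice. Minimally efficacious dose defined as significant inhibition (p <0.05).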

Plasma [22] = test: Plasma clearance in Sprague-Dawley rat at 0.3 mg/kg, iv; format: ADME, organism-based; parameters: dose 0.3 mg/kg, route intravenous; conditions: in vivo; method in brief: as §3
[23] = Oral bioavailability in Sprague-Dawley rat at 6 mg/kg; format: ADME, organism-based; conditions: in vivo; method in brief: as §3
Rattus norvegicus [24] = test: fCmax in Sprague-Dawley rat at 6 mg/kg, po; format: ADME, organism-based; parameters: dose 6 mg/kg, route oral; conditions: in vivo; method in brief: as §3
[25] = Volume of distribution at steady state in Sprague-Dawley rat at 0.3 mg/kg, iv; format: ADME, organism-based; parameters: dose 0.3 mg/kg, route intravenous; conditions: in vivo, read-out: Vdss; method in brief: as §3
[26] = AUC (0 to last) in Sprague-Dawley rat at 0.3 mg/kg, iv; format: ADME, organism-based; parameters: time 0 - last, dose 0.3 mg/kg, route intravenous; conditions: plasma; method in brief: as §3
[27] = AUC (0 to last) in Sprague-Dawley rat at 6 mg/kg, po; format: ADME, organism-based; parameters: dose 6 mg/kg, route oral, time 0 - last; conditions: plasma; method in brief: as §3
[28] = Half life in Sprague-Dawley rat at 0.3 mg/kg, iv; format: ADME, organism-based; parameters: dose 0.3 mg/kg, route intravenous; conditions: in vivo; method in brief: as §3
Rattus norvegicus [29] = test: Antiobesity in diet-induced obese Sprague-Dawley rat assessed as decrease in body weight gain at 2 mg/kg, po measured after 5 days; format: functional; parameters: scale not given: the % may be the effect or the level left
Rattus norvegicus [30] = test: Antiobesity in diet-induced obese Sprague-Dawley rat assessed as decrease in body weight gain at 6 mg/kg, po measured after 5 days; format: functional; parameters: scale not given: the % may be the effect or the level left
Rattus norvegicus [31] = test: Antiobesity in diet-induced obese Sprague-Dawley rat assessed as decrease in food intake at 2 mg/kg, po measured after 5 days relative to control; format: functional; parameters: scale not given: the % may be the effect or the level left
Rattus norvegicus [32] = test: Antiobesity in diet-induced obese Sprague-Dawley rat assessed as decrease in food intake at 6 mg/kg, po measured after 5 days relative to control; format: functional; parameters: scale not given: the % may be the effect or the level left

COCCC1CCCCN1C(=O)CN1C(=O)C(Cc2c[nH]c3ccccc23)c2nnc(-c3ccccc3)n2-c2ccccc21 (mixture of isomers)
pEC50 [1]: 7.28
Efficacy [2]: 97%
clearance [3]: > 300 µL/min/mg
pIC50 [4]: 7.31

CC(C)N(Cc1ccccc1)C(=O)CN1C(=O)[C@@H](Cc2n[nH]c3ccccc23)c2nnc(-c3ccccc3)n2-c2ccccc21
pEC50 [1]: 6.42
Efficacy [2]: 72%
logD ([5]; read-out: logD): 4.7
pIC50 [4]: 7.42

CC(C)N(Cc1ccccc1)C(=O)CN1C(=O)[C@@H](Cc2c[nH]c3ccccc23)c2nnc(-c3ccccc3)n2-c2ccccc21 [CE-326597]
CLH (Liver): 47 mL/min/kg
solubility [6]: Insoluble
bioavailability [7]: 9%
Efficacy [2]: 95%
clearance [3]: 199 µL/min/mg
logD [5]: 4.9
CL free [8]: 597 µL/min/mg
Activity (Mus musculus [9]): 91%
Activity (Mus musculus [10]): 27.5%
Kp uu at 4 h [11]: 65
dose excreted at 24 h [12]: 0.04%
clearance (Plasma [13]): 41.7 mL/min/kg
Tmax [14]: 1.33 h

O=C1C(Cc2c[nH]c3ccccc23)c2nnc(-c3ccccc3)n2-c2ccccc2N1CC(=O)N1CCCCC1c1ccccc1 (mixture of isomers)
pEC50 [1]: 5.78
Efficacy [2]: 87%
pIC50 [4]: 6.61

Cc1cc(C)cc(C[C@H]2CCCCN2C(=O)CN2C(=O)[C@@H](Cc3n[nH]c4ccccc34)c3nnc(-c4ccccc4)n3-c3ccccc32)c1
Activity (Rattus norvegicus [15]): Non-toxic
bioavailability [16]: 0.56%
fCmax [17]: 0.063 nM
Cmax [18]: 0.46 ng/mL
Drug uptake [19]: Not Active
Drug uptake (Blood): Not Active
Efficacy [2]: 89%
logD ([5]; read-out: logD): 5.6
CL free [8]: 2300 µL/min/mg
Activity (Mus musculus [9]): 89%
Activity (Mus musculus [20]): 19%
dose excreted at 24 h [12]: 0.044%
Activity (Mus musculus [21]): 34%
clearance (Plasma [22]): 176 mL/min/kg
bioavailability [23]: 0.13%
fCmax (Rattus norvegicus [24]): 0.014 nM
Tmax [14]: 0.25 h
Vd [25]: 17.6 L/kg
AUC(0-t) [26]: 29 ng·h/mL
AUC(0-t) [27]: 0.74 ng·h/mL
half-life [28]: 2.04 h
Activity (Rattus norvegicus [29]): 22%
Activity (Rattus norvegicus [30]): 44%
Activity (Rattus norvegicus [31]): 19%
Activity (Rattus norvegicus [32]): 25%

O=C1C(Cc2c[nH]c3ccccc23)c2nnc(-c3ccccc3)n2-c2ccccc2N1CC(=O)N1CCCC1c1ccccc1 (mixture of isomers)
pEC50 [1]: 5.67
Efficacy [2]: 83%
pIC50 [4]: 6.77

O=C(CN1C(=O)C(Cc2c[nH]c3ccccc23)c2nnc(-c3ccccc3)n2-c2ccccc21)N1CCC(Cc2ccccc2)C1 (mixture of isomers)
pEC50 [1]: 5.88
Efficacy [2]: 85%
clearance [3]: 148 µL/min/mg
pIC50 [4]: 7.16

O=C1C(Cc2c[nH]c3ccccc23)c2nnc(-c3ccccc3)n2-c2ccccc2N1CC(=O)N1CCCCC1Cc1ccccc1 (mixture of isomers)
pEC50 [1]: 7.07
Efficacy [2]: 78%
clearance [3]: 146 µL/min/mg
pIC50 [4]: 7.35
